The source made the active and inactive calls. The calls are words filed in the database; no cut-off is given here.
Tests used:
Trypanosoma cruzi [1] = experiment: Antitrypanosomal activity against Trypanosoma cruzi Y infected in mouse assessed as decrease in parasitemia in blood at 200 mg/kg, po upto 40 days post infection; format: functional; design: scale not given: the % may be the effect or the level left
Procedure, shortened: (§1)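 Male Swiss mice (6–8 weeks, 18–20 g), 8–10 per group, infected i.p. with 10^4 bloodstream trypomastigotes (Y strain). On dpi 5, a single 200 mg/kg oral gavage dose was given in water with 10% Tween-80. Parasitemia was counted daily from dpi 6 to 21 by the Pizzi-Brener method. Body weight was recorded weekly. Mortality was recorded daily, and cumulative mortality at 40 dpi and M50 were calculated.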

Trypanosoma cruzi [2] = experiment: Antitrypanosomal activity against Trypanosoma cruzi Y infected in mouse assessed as decrease in mouse mortality at 200 mg/kg, po upto 40 days post infection; format: functional, organism-based; design: dose 200 mg/kg; procedure, shortened: as §1
Trypanosoma cruzi [3] = experiment: Antitrypanosomal activity against Trypanosoma cruzi trypomastigotes assessed as shrinkage of cell surface and body at 11.6 uM after 24 hrs by scanning electron microscopy; format: functional, organism-based
Procedure, shortened: (§2)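 Trypomastigotes (5 × 10^6/ml) were treated for 24 h and adhered to poly-L-lysine coverslips. They were fixed in 2.5% glutaraldehyde in 0.1 M cacodylate (pH 7.2) for 40 min and postfixed for 30 min in 1% OsO4, 0.8% ferricyanide and 2.5 mM CaCl2. Samples were acetone-dehydrated, critical-point dried, gold-coated (20 nm) and examined by scanning EM.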

Trypanosoma cruzi [4] = experiment: Antitrypanosomal activity against Trypanosoma cruzi trypomastigotes assessed as shortening of flagellum at 11.6 uM after 24 hrs by scanning electron microscopy; format: functional, organism-based; procedure, shortened: as §2
Trypanosoma cruzi [5] = experiment: Antitrypanosomal activity against Trypanosoma cruzi amastigotes infected in mouse peritoneal macrophages assessed as inhibition of infection after 1 day; format: functional, organism-based; settings: 24 h
Procedure, shortened: (§3)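 Swiss mouse peritoneal macrophages (3 × 10^5/well) were plated for 24 h, then infected with Y-strain trypomastigotes (10:1) in DMEM with 10% FCS for 3 h. Free parasites were washed off, and compounds were added at 2.5–30 µM final for 1–4 days. Cells were fixed in Bouin's solution and stained with Giemsa. Percent infection and endocytic index (parasites/100 cells) were counted, and IC50 was derived. Three independent experiments.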

Trypanosoma cruzi [6] = experiment: Antitrypanosomal activity against Trypanosoma cruzi amastigotes infected in mouse peritoneal macrophages assessed as inhibition of infection after 2 day; format: functional, organism-based; settings: 48 h; procedure, shortened: as §3
Trypanosoma cruzi [7] = experiment: Antitrypanosomal activity against Trypanosoma cruzi amastigotes infected in mouse peritoneal macrophages assessed as inhibition of infection after 3 day; format: functional, organism-based; settings: 72 h; procedure, shortened: as §3
Trypanosoma cruzi [8] = experiment: Antitrypanosomal activity against Trypanosoma cruzi amastigotes infected in mouse peritoneal macrophages assessed as inhibition of infection after 4 day; format: functional, organism-based; settings: 96 h; procedure, shortened: as §3
Trypanosoma cruzi [9] = experiment: Antitrypanosomal activity against Trypanosoma cruzi amastigotes infected in mouse peritoneal macrophages assessed as endocytic index after 1 day; format: functional, organism-based; settings: 24 h; procedure, shortened: as §3
Trypanosoma cruzi [10] = experiment: Antitrypanosomal activity against Trypanosoma cruzi amastigotes infected in mouse peritoneal macrophages assessed as endocytic index after 2 day; format: functional, organism-based; settings: 48 h; procedure, shortened: as §3
Trypanosoma cruzi [11] = experiment: Antitrypanosomal activity against Trypanosoma cruzi amastigotes infected in mouse peritoneal macrophages assessed as endocytic index after 3 day; format: functional, organism-based; settings: 72 h; procedure, shortened: as §3
Trypanosoma cruzi [12] = experiment: Antitrypanosomal activity against Trypanosoma cruzi amastigotes infected in mouse peritoneal macrophages assessed as endocytic index after 4 day; format: functional, organism-based; settings: 96 h; procedure, shortened: as §3
Trypanosoma cruzi [13] = experiment: Antitrypanosomal activity against Trypanosoma cruzi amastigotes infected in mouse embryo heart muscle cells assessed as endocytic index at 40 uM; format: functional, organism-based
Procedure, shortened: (§4)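 Mouse embryo heart muscle cells (10^5/well) were plated on gelatin-coated coverslips and infected after 24 h with trypomastigotes at 10:1 parasite/host cell. After another 24 h, cultures were washed and exposed to compounds at 10–40 µM final. At intervals, cells were fixed in Bouin's solution and stained with Giemsa. Percent infection and endocytic index (parasites/100 cells) were counted, and IC50 was derived.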

[14] = Cytotoxicity against Swiss mouse peritoneal macrophages after 48 hrs by MTT assay; format: cell-based, Peritoneal macrophage cell; settings: read-out: LC50
Procedure, shortened: (§5)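 Uninfected host cells were exposed to compounds at 37°C for 2 days, with compound stocks in DMSO. Cells were Swiss mouse peritoneal macrophages or primary mouse embryo heart muscle cells (18-day embryos, trypsin/collagenase dissociated, gelatin-coated coverslips, DMEM with horse and fetal calf sera, chicken embryo extract). Viability was read by MTT at 490 nm to give LC50.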

[15] = Cytotoxicity against swiss mouse HMC after 48 hrs by MTT assay; settings: read-out: LC50; procedure, shortened: as §5
[16] = Selectivity index, ratio of LC50 for mouse peritoneal macrophages to IC50 for inhibition of Trypanosoma cruzi amastigotes
Procedure, shortened: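 SI = LC50/IC50 in peritoneal macrophages. LC50 came from the 2-day MTT assay on uninfected macrophages. Cells were Bouin-fixed and Giemsa-stained, and endocytic index (parasites/100 cells) was counted. Three independent experiments.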

Mus musculus [17] = experiment: Toxicity in mouse assessed as body weight at 400 mg/kg, po after 4 days; format: organism-based; design: dose 400 mg/kg, route oral; settings: in vivo, 96 h
Procedure, shortened: (§6)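 Uninfected male Swiss mice, 8–10 per group, received by gavage either a single 400 mg/kg dose or 10 doses of 100 mg/kg (vehicle water with 10% Tween-80). GOT, GPT and urea were measured directly in blood with the Reflotron system, and body weight was recorded. Single-dose toxicity was analyzed 4 days after treatment.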

Mus musculus [18] = experiment: Toxicity in mouse assessed as GOT level in blood at 400 mg/kg, po after 4 days; format: organism-based; design: dose 400 mg/kg, route oral; settings: in vivo, 96 h; procedure, shortened: as §6
Mus musculus [19] = experiment: Toxicity in mouse assessed as GPT level in blood at 400 mg/kg, po after 4 days; format: organism-based; design: dose 400 mg/kg, route oral; settings: in vivo, 96 h; procedure, shortened: as §6
Mus musculus [20] = experiment: Toxicity in mouse assessed as urea level in blood at 400 mg/kg, po after 4 days; format: organism-based; design: dose 400 mg/kg, route oral; settings: in vivo, 96 h; procedure, shortened: as §6
Trypanosoma cruzi [21] = experiment: Antitrypanosomal activity against Trypanosoma cruzi infected in mouse assessed as decrease in parasitemia in blood at 100 mg/kg, po after 6 days post infection; format: functional
Procedure, shortened: (§7)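 Male Swiss mice, 8–10 per group, infected i.p. with 10^4 bloodstream trypomastigotes. From dpi 6, mice received 10 consecutive daily gavage doses of 100 mg/kg in water with 10% Tween-80. Parasitemia was read daily on dpi 6–21 by the Pizzi-Brener method. Mortality was noted daily, and %CM at 40 dpi and M50 were calculated.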

Trypanosoma cruzi [22] = experiment: Antitrypanosomal activity against Trypanosoma cruzi infected in mouse assessed as decrease in mortality rate at 100 mg/kg, po after 6 days post infection; format: functional, organism-based; design: dose 100 mg/kg; procedure, shortened: as §7
Trypanosoma cruzi [23] = experiment: Antitrypanosomal activity against Trypanosoma cruzi infected in mouse assessed as reduction in inflammatory foci in cardiac muscle at 100 mg/kg, po after 6 days post infection; format: functional, organism-based; design: dose 100 mg/kg; settings: Muscle tissue
Procedure, shortened: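 Infected mice were dosed by gavage at 100 mg/kg daily for 10 days from dpi 6. Two mice per group were euthanized at 14 dpi. Paraffin heart sections were stained with hematoxylin-eosin. Under a 40× objective, parasite nests and inflammatory foci (≥10 mononuclear cells) were counted per mm2 over 30 fields.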

Trypanosoma cruzi [24] = experiment: Antitrypanosomal activity against Trypanosoma cruzi Y infected in mouse assessed as decrease in mouse mortality at 200 mg/kg, po after 20 days post infection; format: functional, organism-based; design: dose 200 mg/kg; procedure, shortened: as §1
Trypanosoma cruzi [25] = experiment: Antitrypanosomal activity against Trypanosoma cruzi Y infected in mouse assessed as decrease in mouse mortality at 200 mg/kg, po after 16 days post infection; format: functional; design: scale not given: the % may be the effect or the level left
Procedure, shortened: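 Male albino Swiss mice (6 to 8 weeks, 18 to 20 g), 8 to 10 per group, infected i.p. with 10^4 Y-strain bloodstream trypomastigotes. […] Parasitemia checked daily by Pizzi-Brener method; mortality noted daily to 40 dpi, cumulative mortality and M50 calculated.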

Trypanosoma cruzi [26] = experiment: Antitrypanosomal activity against Trypanosoma cruzi trypomastigotes assessed as alteration in flagellar structure with membrane expansion at […] after 24 hrs by Transmission electron microscopy; format: functional, organism-based
Trypanosoma cruzi [27] = experiment: Antitrypanosomal activity against Trypanosoma cruzi trypomastigotes assessed as alteration in nuclear envelop dilation at […] after 24 hrs by Transmission electron microscopy; format: functional, organism-based
Trypanosoma cruzi [28] = experiment: Antitrypanosomal activity against Trypanosoma cruzi trypomastigotes assessed as alteration in autophagosome-like structure formation at […] after 24 hrs by Transmission electron microscopy; format: functional, organism-based
Trypanosoma cruzi [29] = experiment: Antitrypanosomal activity against Trypanosoma cruzi trypomastigotes assessed as parasite body rounding at […] after 24 hrs by scanning electron microscopy; format: functional, organism-based
Trypanosoma cruzi [30] = experiment: Antitrypanosomal activity against Trypanosoma cruzi amastigotes infected in mouse embryo heart muscle cells assessed as inhibition of infection after 24 hrs; format: functional, organism-based; procedure, shortened: as §4
Trypanosoma cruzi [31] = experiment: Antitrypanosomal activity against Trypanosoma cruzi amastigotes infected in mouse embryo heart muscle cells assessed as inhibition of infection; format: functional, organism-based; settings: TDE = time-dependent effect; procedure, shortened: as §4
Trypanosoma cruzi [32] = experiment: Antitrypanosomal activity against Trypanosoma cruzi amastigotes infected in mouse embryo heart muscle cells assessed as endocytic index; format: functional, organism-based; procedure, shortened: as §4
[33] = Selectivity index, ratio of LC50 for mouse HMC to IC50 for inhibition of Trypanosoma cruzi amastigotes
Mus musculus [34] = experiment: Toxicity in mouse assessed as GOT level in blood at 100 mg/kg, po after 4 days; format: organism-based; design: dose 100 mg/kg, route oral; settings: in vivo, 96 h; procedure, shortened: as §6
Mus musculus [35] = experiment: Toxicity in mouse assessed as GPT level in blood at 100 mg/kg, po after 4 days; format: organism-based; design: dose 100 mg/kg, route oral; settings: in vivo, 96 h; procedure, shortened: as §6
Mus musculus [36] = experiment: Toxicity in mouse assessed as urea level in blood at 100 mg/kg, po after 4 days; format: organism-based; design: dose 100 mg/kg, route oral; settings: in vivo, 96 h; procedure, shortened: as §6

## Cn1c([N+](=O)[O-])cnc1-c1nnc(N/N=C\c2ccc(O)cc2)s1
Trypanosoma cruzi [1]
  Activity: 50%
Trypanosoma cruzi [2]
  Activity: Active
Trypanosoma cruzi [3]
  Activity: Active
Trypanosoma cruzi [4]
  Activity: Active
Trypanosoma cruzi [5]
  IC50: 7100 nM
Trypanosoma cruzi [6]
  IC50: 6000 nM
Trypanosoma cruzi [7]
  IC50: 6200 nM
Trypanosoma cruzi [8]
  IC50: 1700 nM
Trypanosoma cruzi [9]
  IC50: 5000 nM
Trypanosoma cruzi [10]
  IC50: 2900 nM
Trypanosoma cruzi [11]
  IC50: 3200 nM
Trypanosoma cruzi [12]
  IC50: 1300 nM
Trypanosoma cruzi [13]
  Activity: inactive
[14]
  CC50 at 48 h: > 100000 nM
[15]
  CC50 at 48 h: > 240000 nM
[16]
  Ratio LC50/IC50: >41
Mus musculus [17]
  Activity: 25.5 g
Mus musculus [18]
  Activity: 76.6 U/L
Mus musculus [19]
  Activity: 24.4 U/L
Mus musculus [20]
  Activity: 58.6 mg/dL
Trypanosoma cruzi [21]; 144 h
  inhibition in vivo at 100 mg/kg: 46%
Trypanosoma cruzi [22]
  Activity: inactive
Trypanosoma cruzi [23]
  Activity: Active

## Cn1c([N+](=O)[O-])cnc1-c1nnc(N/N=C\c2ccccc2O)s1
Trypanosoma cruzi [1]
  Activity: inactive
Trypanosoma cruzi [2]
  Activity: inactive

## Cn1c([N+](=O)[O-])cnc1-c1nnc(N/N=C\c2cc(C(C)(C)C)c(O)c(C(C)(C)C)c2)s1
Trypanosoma cruzi [1]
  Activity: Active
Trypanosoma cruzi [24]
  Activity: inactive

## Cn1c([N+](=O)[O-])cnc1-c1nnc(N/N=C\c2ccc(O)c(O)c2)s1 [BRAZILIZONE A]
Trypanosoma cruzi [1]
  Activity: inactive
Trypanosoma cruzi [2]
  Activity: inactive
Trypanosoma cruzi [25]
  Activity: 50%
Trypanosoma cruzi [26]
  Activity: Active
Trypanosoma cruzi [27]
  Activity: Active
Trypanosoma cruzi [28]
  Activity: Active
Trypanosoma cruzi [29]
  Activity: Active
Trypanosoma cruzi [5]
  IC50: 2100 nM
Trypanosoma cruzi [6]
  IC50: 4400 nM
Trypanosoma cruzi [7]
  IC50: 2600 nM
Trypanosoma cruzi [8]
  IC50: 1700 nM
Trypanosoma cruzi [9]
  IC50: 2000 nM
Trypanosoma cruzi [10]
  IC50: 2200 nM
Trypanosoma cruzi [11]
  IC50: 1400 nM
Trypanosoma cruzi [12]
  IC50: 1900 nM
Trypanosoma cruzi [30]
  Activity: Dose-dependent effect
Trypanosoma cruzi [31]
  Activity: tde
Trypanosoma cruzi [32]
  IC50: 7600 nM
[14]
  CC50 at 48 h: > 60000 nM
[15]
  CC50 at 48 h: > 240000 nM
[16]
  Ratio LC50/IC50: >27
[33]
  fold change (FC): > 32
Mus musculus [17]
  Activity: 25.8 g
Mus musculus [18]
  Activity: 62.4 U/L
Mus musculus [19]
  Activity: 22.7 U/L
Mus musculus [20]
  Activity: 51.6 mg/dL
Mus musculus [34]
  Activity: Non-toxic
Mus musculus [35]
  Activity: Non-toxic
Mus musculus [36]
  Activity: Non-toxic
Trypanosoma cruzi [21]
  Activity: inactive
Trypanosoma cruzi [22]
  Activity: inactive
Trypanosoma cruzi [23]
  Activity: inactive

Reference: ChEMBL document CHEMBL1255468 (Antimicrob Agents Chemother, 2010)
